Converted amounts (≈) assume the structure as drawn. The source made the active and inactive calls. The calls are words filed in the database; no cut-off is given here.
What was measured:
[1] = system: Salmonella typhimurium; assay: Mutagenicity in Salmonella typhimurium by Ames assay; assay type: toxicity; settings: salmonella enterica subsp. enterica serovar typhimurium
[2] = system: Mus musculus; assay: Time at which free plasma concentration stays above antiproliferative KARPAS422 cells IC90 level in mouse xenografted with human KARPAS422 cells at 300 mg/kg, po bid
[3] = biological target: T1, Histone-lysine N-methyltransferase EZH2 (Homo sapiens, UniProt Q15910); assay: Binding affinity to EZH2 (unknown origin)
Target sequence in this assay (Q15910 whole entry): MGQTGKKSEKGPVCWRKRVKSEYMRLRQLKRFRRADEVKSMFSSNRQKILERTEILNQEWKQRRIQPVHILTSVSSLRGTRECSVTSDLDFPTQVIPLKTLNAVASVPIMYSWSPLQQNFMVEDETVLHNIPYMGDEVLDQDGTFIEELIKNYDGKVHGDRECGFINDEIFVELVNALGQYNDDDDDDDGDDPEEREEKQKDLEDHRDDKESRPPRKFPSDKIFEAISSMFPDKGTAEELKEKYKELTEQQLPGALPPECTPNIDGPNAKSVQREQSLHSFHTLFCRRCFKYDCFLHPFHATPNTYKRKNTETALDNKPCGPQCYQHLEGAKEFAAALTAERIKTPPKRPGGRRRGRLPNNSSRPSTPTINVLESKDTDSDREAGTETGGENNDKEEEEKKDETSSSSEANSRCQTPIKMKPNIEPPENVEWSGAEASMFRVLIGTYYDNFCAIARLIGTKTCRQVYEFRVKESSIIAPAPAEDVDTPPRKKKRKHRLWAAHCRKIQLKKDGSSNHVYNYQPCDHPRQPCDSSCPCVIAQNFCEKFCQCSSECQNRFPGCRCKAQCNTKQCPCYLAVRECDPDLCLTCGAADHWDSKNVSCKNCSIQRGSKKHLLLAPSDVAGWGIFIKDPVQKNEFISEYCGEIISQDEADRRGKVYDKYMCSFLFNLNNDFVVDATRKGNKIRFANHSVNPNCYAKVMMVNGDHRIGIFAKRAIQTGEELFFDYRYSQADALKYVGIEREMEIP

[4] = system: KARPAS-422; assay: Antitumor activity against human KARPAS422 cells harboring EZH2 Y641N mutant xenografted in mouse assessed as decrease in tumor growth at 100 mg/kg, po bid; assay type: functional, organism-based
[5] = Clearance in rat hepatocytes assessed per million cells; assay type: ADME, cell-based, Hepatocyte; settings: read-out: CLH
[6] = biological target: T1, Histone-lysine N-methyltransferase EZH2; assay: Inhibition of EZH2 in human KARPAS422 cells assessed as reduction in H3K27me3 level after 72 hrs by ELISA
Target sequence in this assay (Q15910 whole entry): as above

[7] = system: Mus musculus; assay: In vivo inhibition of EZH2 in mouse xenografted with human KARPAS422 cells harboring EZH2 Y641N mutant assessed as reduction in H3K27me3 level in tumor at 300 mg/kg, po bid measured 4 hrs post last dose on day 9 relative to control; assay type: functional; settings: KARPAS-422, po
In short: (§1)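 Mice bearing Karpas-422 (EZH2 Y641N) xenografts were dosed with crystalline suspension orally twice daily (7 h/17 h) or subcutaneously once daily. Tumors were collected on day 9, 4 h after the last dose, for H3K27me3 quantification.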

[8] = biological target: T2, Cytochrome P450 2C8 (Homo sapiens, UniProt P10632); assay: Inhibition of CYP2C8 (unknown origin); assay type: ADME
T2 sequence (P10632 whole entry): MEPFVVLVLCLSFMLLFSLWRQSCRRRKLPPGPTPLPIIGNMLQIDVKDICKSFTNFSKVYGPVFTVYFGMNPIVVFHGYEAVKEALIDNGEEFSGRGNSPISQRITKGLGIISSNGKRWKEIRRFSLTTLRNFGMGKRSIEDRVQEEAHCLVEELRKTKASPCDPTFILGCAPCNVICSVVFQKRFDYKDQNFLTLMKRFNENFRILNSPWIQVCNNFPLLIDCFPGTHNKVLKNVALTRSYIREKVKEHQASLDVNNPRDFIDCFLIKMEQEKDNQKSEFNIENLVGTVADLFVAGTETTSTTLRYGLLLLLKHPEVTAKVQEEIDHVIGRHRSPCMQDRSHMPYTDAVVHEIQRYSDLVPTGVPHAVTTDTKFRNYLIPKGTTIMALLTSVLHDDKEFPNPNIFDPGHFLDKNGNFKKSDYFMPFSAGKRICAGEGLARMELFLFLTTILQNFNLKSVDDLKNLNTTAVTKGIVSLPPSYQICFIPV

[9] = system: Mus musculus; assay: Toxicity in mouse xenografted with human KARPAS422 cells harboring EZH2 Y641N mutant assessed as change in body weight at 100 to 300 mg/kg, po bid; assay type: organism-based; settings: in vivo
[10] = system: KARPAS-422; assay: Antitumor activity against human KARPAS422 cells harboring EZH2 Y641N mutant xenografted in mouse assessed as decrease in tumor regression at 100 mg/kg, sc qd measured 40 days post treatment termination on day 31; assay type: functional, organism-based
[11] = biological target: Cytochrome P450 3A4 (Homo sapiens, UniProt P08684); assay: Inhibition of CYP3A4 (unknown origin); assay type: ADME
Cytochrome P450 3A4, sequence (P08684 whole entry): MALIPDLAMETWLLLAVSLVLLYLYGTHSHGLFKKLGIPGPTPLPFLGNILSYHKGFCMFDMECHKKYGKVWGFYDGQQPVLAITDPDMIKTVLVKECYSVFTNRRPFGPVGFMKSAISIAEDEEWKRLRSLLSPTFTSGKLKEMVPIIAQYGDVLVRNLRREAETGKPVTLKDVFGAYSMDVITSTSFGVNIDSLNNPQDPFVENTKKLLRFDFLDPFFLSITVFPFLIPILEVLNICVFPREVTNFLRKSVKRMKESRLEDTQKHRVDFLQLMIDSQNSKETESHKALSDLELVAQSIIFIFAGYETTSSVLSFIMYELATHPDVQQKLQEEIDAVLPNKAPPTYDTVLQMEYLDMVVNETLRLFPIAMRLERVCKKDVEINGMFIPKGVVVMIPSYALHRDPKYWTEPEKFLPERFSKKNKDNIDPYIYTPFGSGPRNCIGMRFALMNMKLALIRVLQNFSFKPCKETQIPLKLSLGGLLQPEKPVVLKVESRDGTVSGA

[12] = Thermodynamic solubility in water at 25 degC using crystalline form; assay type: physicochemical; settings: read-out: Therm_solubility
[13] = biological target: Cytochrome P450 2C19 (Homo sapiens, UniProt P33261); assay: Inhibition of CYP2C19 (unknown origin); assay type: ADME
Cytochrome P450 2C19, sequence (P33261 whole entry): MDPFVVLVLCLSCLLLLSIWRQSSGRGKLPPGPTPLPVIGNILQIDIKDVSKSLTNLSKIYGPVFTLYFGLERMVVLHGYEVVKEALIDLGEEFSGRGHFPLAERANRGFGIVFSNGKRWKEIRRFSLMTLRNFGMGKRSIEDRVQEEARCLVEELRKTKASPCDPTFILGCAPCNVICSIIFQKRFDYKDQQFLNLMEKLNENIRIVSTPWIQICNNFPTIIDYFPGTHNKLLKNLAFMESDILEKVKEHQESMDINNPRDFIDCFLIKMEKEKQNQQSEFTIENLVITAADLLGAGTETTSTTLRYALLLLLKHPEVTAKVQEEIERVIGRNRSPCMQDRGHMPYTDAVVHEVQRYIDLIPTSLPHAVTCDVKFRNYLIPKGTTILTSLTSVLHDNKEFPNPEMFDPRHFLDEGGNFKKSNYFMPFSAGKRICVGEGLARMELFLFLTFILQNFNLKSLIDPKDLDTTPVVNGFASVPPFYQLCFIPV

[14] = system: Mus musculus; assay: In vivo inhibition of EZH2 in mouse xenografted with human KARPAS422 cells harboring EZH2 Y641N mutant assessed as reduction in H3K27me3 level in tumor at 100 mg/kg, sc qd measured 4 hrs post last dose on day 9 relative to control; assay type: functional; settings: KARPAS-422, sc; in short: as §1
[15] = biological target: T3, Histone-lysine N-methyltransferase EZH1 (Homo sapiens, UniProt Q92800); assay: Binding affinity to EZH1 (unknown origin)
T3 sequence (Q92800 whole entry): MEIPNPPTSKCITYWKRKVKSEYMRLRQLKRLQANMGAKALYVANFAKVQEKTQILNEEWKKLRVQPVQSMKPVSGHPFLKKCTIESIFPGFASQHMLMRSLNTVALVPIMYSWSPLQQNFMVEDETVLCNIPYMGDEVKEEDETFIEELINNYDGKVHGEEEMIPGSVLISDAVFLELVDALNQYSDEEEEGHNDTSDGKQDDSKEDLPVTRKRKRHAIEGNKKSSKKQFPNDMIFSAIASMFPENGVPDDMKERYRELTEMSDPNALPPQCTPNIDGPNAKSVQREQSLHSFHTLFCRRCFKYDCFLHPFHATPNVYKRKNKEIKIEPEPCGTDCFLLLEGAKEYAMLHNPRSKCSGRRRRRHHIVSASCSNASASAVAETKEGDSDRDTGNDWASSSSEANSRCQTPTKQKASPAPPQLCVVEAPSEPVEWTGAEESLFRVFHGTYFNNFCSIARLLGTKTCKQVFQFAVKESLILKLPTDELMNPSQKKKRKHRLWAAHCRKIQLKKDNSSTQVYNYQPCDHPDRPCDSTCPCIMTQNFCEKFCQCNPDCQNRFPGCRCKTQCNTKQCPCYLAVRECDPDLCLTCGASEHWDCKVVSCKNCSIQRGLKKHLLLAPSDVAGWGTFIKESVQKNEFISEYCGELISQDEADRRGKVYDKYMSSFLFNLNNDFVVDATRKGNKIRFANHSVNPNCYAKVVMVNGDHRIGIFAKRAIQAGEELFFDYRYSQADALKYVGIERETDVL

[16] = system: KARPAS-422; assay: Antitumor activity against human KARPAS422 cells harboring EZH2 Y641N mutant xenografted in mouse assessed as tumor regression at 100 mg/kg, sc qd measured 40 days post treatment termination on day 31
[17] = biological target: Voltage-gated inwardly rectifying potassium channel KCNH2 (Homo sapiens, UniProt Q12809); assay: Inhibition of human ERG
Voltage-gated inwardly rectifying potassium channel KCNH2, sequence (Q12809 whole entry): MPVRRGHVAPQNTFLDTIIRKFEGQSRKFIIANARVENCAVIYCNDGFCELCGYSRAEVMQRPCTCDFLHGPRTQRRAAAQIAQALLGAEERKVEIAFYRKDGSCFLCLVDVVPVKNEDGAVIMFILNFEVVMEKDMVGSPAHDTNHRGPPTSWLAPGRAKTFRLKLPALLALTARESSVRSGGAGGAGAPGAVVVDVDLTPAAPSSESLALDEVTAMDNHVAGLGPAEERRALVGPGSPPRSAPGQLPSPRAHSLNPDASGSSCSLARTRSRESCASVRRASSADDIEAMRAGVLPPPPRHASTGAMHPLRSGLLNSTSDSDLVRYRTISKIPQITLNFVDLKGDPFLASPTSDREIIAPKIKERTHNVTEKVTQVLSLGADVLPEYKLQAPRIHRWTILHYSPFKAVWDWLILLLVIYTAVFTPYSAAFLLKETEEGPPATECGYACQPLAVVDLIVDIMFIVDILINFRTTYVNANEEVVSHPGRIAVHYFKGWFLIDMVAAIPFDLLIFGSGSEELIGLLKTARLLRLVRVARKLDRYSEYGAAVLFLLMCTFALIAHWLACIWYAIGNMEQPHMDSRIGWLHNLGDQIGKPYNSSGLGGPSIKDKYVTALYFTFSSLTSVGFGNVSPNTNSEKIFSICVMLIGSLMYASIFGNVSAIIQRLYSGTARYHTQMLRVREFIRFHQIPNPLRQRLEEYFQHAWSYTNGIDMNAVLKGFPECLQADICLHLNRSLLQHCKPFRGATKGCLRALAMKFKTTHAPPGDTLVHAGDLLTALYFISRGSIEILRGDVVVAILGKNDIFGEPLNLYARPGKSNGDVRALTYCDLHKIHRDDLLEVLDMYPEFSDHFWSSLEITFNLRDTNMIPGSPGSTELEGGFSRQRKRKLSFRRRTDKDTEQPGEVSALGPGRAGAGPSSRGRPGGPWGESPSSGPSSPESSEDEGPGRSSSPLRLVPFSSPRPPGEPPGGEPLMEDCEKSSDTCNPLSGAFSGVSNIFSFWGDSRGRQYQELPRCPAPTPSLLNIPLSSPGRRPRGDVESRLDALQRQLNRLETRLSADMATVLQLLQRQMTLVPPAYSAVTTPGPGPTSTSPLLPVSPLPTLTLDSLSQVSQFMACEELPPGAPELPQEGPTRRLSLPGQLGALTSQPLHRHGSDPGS

[18] = system: Mus musculus; assay: In vivo inhibition of EZH2 in mouse xenografted with human KARPAS422 cells harboring EZH2 Y641N mutant assessed as reduction in H3K27me3 level in tumor at 100 mg/kg, po bid measured 4 hrs post last dose on day 9 relative to control; assay type: functional; settings: KARPAS-422, po; in short: as §1
[19] = biological target: T1, Histone-lysine N-methyltransferase EZH2
Target sequence in this assay (Q15910 whole entry, looked up): as the sequence (Q15910 whole entry) above

[20] = Kinetic solubility of the compound; assay type: physicochemical; settings: read-out: Kinetic_solubility
[21] = system: KARPAS-422; assay: Antiproliferative activity against human KARPAS422 cells after 72 hrs by resazurin assay; assay type: functional, cell-based; settings: Homo sapiens, KARPAS-422, 72 h
[22] = system: Mus musculus; assay: Time at which free plasma concentration stays below antiproliferative KARPAS422 cells IC90 level in mouse xenografted with human KARPAS422 cells at 100 mg/kg, po bid
[23] = Lipophilicity, log D of the compound at pH 7.4; settings: buffer, pH 7.4, logD

In the case of COc1cc(C)[nH]c(=O)c1CN1CCc2c(Cl)cc([C@H](OC)C3COC3)c(Cl)c2C1=O [MEVROMETOSTAT], the Activity [1] is reported as “Non-Toxic”, the Time [2] is reported as 24 h and the Ki [3] is reported as less than 0.1 nM. The TGI [4] was “Active”, the hepatocyte CLint [5] was 109 µL/min/1e6 cells and the IC50 [6] was 4 nM. The inhibition in vivo at 300 mg/kg [7] was 47.9%, the IC50 [8] was greater than 30000 nM and the Activity [9] was “Non-Toxic”. The Activity [10] was “Active”, the IC50 [11] was greater than 30000 nM and the solubility thermodynamic [12] was 315 µg/mL (≈ 674 µM). For the same molecule, the IC50 [13] was greater than 30000 nM, the inhibition in vivo at 100 mg/kg [14] was 13.8% and the Ki [15] was 70 nM. For the same molecule, the Activity [16] was “Active”, the IC50 [17] was greater than 100000 nM and the inhibition in vivo at 100 mg/kg [18] was 45.4%. The T1/2 [19] was 22 h, the solubility kinetic [20] was 538 µM (≈ 251 µg/mL) and the IC50 [21] was 6 nM. The IC90 [21] was 60 nM, the Time [22] was 7 to 24 h and the logD [23] was 1.9.

Reference: ChEMBL document CHEMBL4024771, “Optimization of Orally Bioavailable Enhancer of Zeste Homolog 2 (EZH2) Inhibitors Using Ligand and Property-Based Design Strategies: Identification of Development Candidate …” (J Med Chem, 2018)
